pIC50: −log10 of the molar value. ≈ marks a conversion by molar mass, not a printed value. Calls of active or inactive are those of the source. The calls are words filed in the database; no cut-off is given here.
What was measured:
Staphylococcus aureus [1] = experiment: Antibacterial activity against methicillin-resistant Staphylococcus aureus by NCCLS method; assay type: functional
Pseudomonas aeruginosa = experiment: Antibacterial activity against Pseudomonas aeruginosa MTCC 201 at 100 ug/well after 24 hrs by well diffusion assay; assay type: functional
In short: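 17 h bacterial cultures swabbed onto Mueller Hinton agar; after 10 min wells were cut with a cork borer and loaded with compound from a 10 mg/mL stock, with a DMSO control. Plates were held at 37 °C for 24 h, and susceptibility was read as the diameter of the zone of inhibition in mm.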

Candida albicans [2] = experiment: Antifungal activity against fluconazole-resistant Candida albicans at 100 ug/well after 24 hrs by well diffusion assay; assay type: functional; settings: for zone of inhibition at 100 µg/disc: read-out: DIZ
In short: (§1)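 Agar well diffusion on Mueller Hinton agar: 17 h cultures swabbed over the surface, wells cut with a cork borer after 10 min. Each well loaded with 10 µl of a 10 mg/mL DMSO stock (100 µg/well), with a DMSO control well. Plates incubated at 37 °C for 24 h. Zone of inhibition diameter measured in mm.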

Staphylococcus aureus [3] = experiment: Antibacterial activity against methicillin-resistant Staphylococcus aureus at 100 ug/well after 24 hrs by well diffusion assay; assay type: functional; settings: read-out: DIZ; in short: as §1
SAS = experiment: Cytotoxicity against human SAS cells assessed as reduction in cell viability after 48 hrs by MTT assay; assay type: functional, cell-based
Candida albicans [4] = experiment: Antifungal activity against fluconazole-resistant Candida albicans by NCCLS method; assay type: functional
HeLa = experiment: Cytotoxicity against human HeLa cells assessed as reduction in cell viability after 48 hrs by MTT assay; assay type: functional, cell-based

## COC(=O)[C@H](C)NC(=O)CSC1=CC(=O)c2cccc(OC)c2C1=O
Staphylococcus aureus [1]
  MIC: 7.8 µg/mL (≈ 21.5 µM)
Pseudomonas aeruginosa
  diameter of the inhibition zone (DIZ): inactive
Candida albicans [2]
  diameter of the inhibition zone (DIZ): inactive
Staphylococcus aureus [3]
  zone of inhibition at 100 µg/disc: 15 mm

## COC(=O)[C@H](Cc1ccccc1)NC(=O)CSC1=C(C)C(=O)c2cccc(OC)c2C1=O
SAS
  pIC50: 4.25
Staphylococcus aureus [1]
  MIC: 125 µg/mL (≈ 276 µM)
Candida albicans [4]
  MIC: 125 µg/mL (≈ 276 µM)
Pseudomonas aeruginosa
  diameter of the inhibition zone (DIZ): inactive
HeLa
  pIC50: < 4.00
Candida albicans [2]
  zone of inhibition at 100 µg/disc: 13 mm
Staphylococcus aureus [3]
  zone of inhibition at 100 µg/disc: 15 mm

## COC(=O)CCCNC(=O)CSC1=C(OC)C(=O)c2ccccc2C1=O
SAS
  pIC50: 4.61
Staphylococcus aureus [1]
  MIC: 15.6 µg/mL (≈ 41.3 µM)
Candida albicans [4]
  MIC: 15.6 µg/mL (≈ 41.3 µM)
Pseudomonas aeruginosa
  diameter of the inhibition zone (DIZ): inactive
HeLa
  pIC50: 4.62
Candida albicans [2]
  zone of inhibition at 100 µg/disc: 26 mm
Staphylococcus aureus [3]
  zone of inhibition at 100 µg/disc: 26 mm

## COC(=O)[C@@H](NC(=O)CSC1=C(C)C(=O)c2cccc(OC)c2C1=O)C(C)C
Staphylococcus aureus [1]
  MIC: 15.6 µg/mL (≈ 38.5 µM)
Candida albicans [4]
  MIC: 7.8 µg/mL (≈ 19.2 µM)
Pseudomonas aeruginosa
  diameter of the inhibition zone (DIZ): inactive
Candida albicans [2]
  zone of inhibition at 100 µg/disc: 13 mm
Staphylococcus aureus [3]
  zone of inhibition at 100 µg/disc: 12 mm

## CC1=CC(=O)c2ccccc2C1=O [MENADIONE]
SAS
  pIC50: 4.85
Staphylococcus aureus [1]
  MIC: 15.6 µg/mL (≈ 90.6 µM)
Candida albicans [4]
  MIC: 15.6 µg/mL (≈ 90.6 µM)
Pseudomonas aeruginosa
  diameter of the inhibition zone (DIZ): inactive
HeLa
  pIC50: 4.74
Candida albicans [2]
  zone of inhibition at 100 µg/disc: 11 mm
Staphylococcus aureus [3]
  zone of inhibition at 100 µg/disc: 11 mm

## COC(=O)[C@H](Cc1ccccc1)NC(=O)CSC1=C(OC)C(=O)c2ccccc2C1=O
Staphylococcus aureus [1]
  MIC: 62.5 µg/mL (≈ 142 µM)
Pseudomonas aeruginosa
  diameter of the inhibition zone (DIZ): inactive
Candida albicans [2]
  diameter of the inhibition zone (DIZ): inactive
Staphylococcus aureus [3]
  zone of inhibition at 100 µg/disc: 14 mm

## CC[C@H](C)[C@H](NC(=O)CSC1=CC(=O)c2cccc(OC)c2C1=O)C(=O)OC
SAS
  pIC50: 4.20
Staphylococcus aureus [1]
  MIC: 15.6 µg/mL (≈ 38.5 µM)
Candida albicans [4]
  MIC: 15.6 µg/mL (≈ 38.5 µM)
Pseudomonas aeruginosa
  diameter of the inhibition zone (DIZ): inactive
HeLa
  pIC50: 4.02
Candida albicans [2]
  zone of inhibition at 100 µg/disc: 15 mm
Staphylococcus aureus [3]
  zone of inhibition at 100 µg/disc: 19 mm

## CN[C@@H]1[C@H](O[C@H]2[C@H](O[C@H]3[C@H](O)[C@@H](O)[C@H](N=C(N)N)[C@@H](O)[C@@H]3N=C(N)N)O[C@@H](C)[C@]2(O)C=O)O[C@@H](CO)[C@H](O)[C@H]1O [STREPTOMYCIN]
Staphylococcus aureus [1]
  MIC: 3.9 µg/mL (≈ 6.71 µM)
Pseudomonas aeruginosa; MTCC 201, 24 h, read-out: DIZ
  zone of inhibition at 100 µg/disc: 13 mm
Candida albicans [2]
  diameter of the inhibition zone (DIZ): inactive
Staphylococcus aureus [3]
  zone of inhibition at 100 µg/disc: 24 mm

## COC(=O)CNC(=O)CSC1=C(OC)C(=O)c2ccccc2C1=O
SAS
  pIC50: 4.92
Staphylococcus aureus [1]
  MIC: 15.6 µg/mL (≈ 44.7 µM)
Candida albicans [4]
  MIC: 15.6 µg/mL (≈ 44.7 µM)
Pseudomonas aeruginosa
  diameter of the inhibition zone (DIZ): inactive
HeLa
  pIC50: 4.11
Candida albicans [2]
  zone of inhibition at 100 µg/disc: 16 mm
Staphylococcus aureus [3]
  zone of inhibition at 100 µg/disc: 17 mm

## COC(=O)CCCNC(=O)CSC1=CC(=O)c2cccc(OC)c2C1=O
Pseudomonas aeruginosa
  diameter of the inhibition zone (DIZ): inactive
Candida albicans [2]
  diameter of the inhibition zone (DIZ): inactive
Staphylococcus aureus [3]
  zone of inhibition at 100 µg/disc: 12 mm

## COC(=O)[C@H](CC(C)C)NC(=O)CSC1=CC(=O)c2cccc(OC)c2C1=O
Staphylococcus aureus [1]
  MIC: 7.8 µg/mL (≈ 19.2 µM)
Candida albicans [4]
  MIC: 7.8 µg/mL (≈ 19.2 µM)
Pseudomonas aeruginosa
  diameter of the inhibition zone (DIZ): inactive
Candida albicans [2]
  zone of inhibition at 100 µg/disc: 12 mm
Staphylococcus aureus [3]
  zone of inhibition at 100 µg/disc: 11 mm

## COC(=O)CCCNC(=O)CSC1=C(C)C(=O)c2cccc(OC)c2C1=O
Staphylococcus aureus [1]
  MIC: 15.6 µg/mL (≈ 39.9 µM)
Candida albicans [4]
  MIC: 15.6 µg/mL (≈ 39.9 µM)
Pseudomonas aeruginosa
  diameter of the inhibition zone (DIZ): inactive
Candida albicans [2]
  zone of inhibition at 100 µg/disc: 21 mm
Staphylococcus aureus [3]
  zone of inhibition at 100 µg/disc: 20 mm

## CC1=CC(=O)c2c(O)cccc2C1=O [PLUMBAGIN]
SAS
  pIC50: 5.52
Staphylococcus aureus [1]
  MIC: 125 µg/mL (≈ 664 µM)
Candida albicans [4]
  MIC: 125 µg/mL (≈ 664 µM)
Pseudomonas aeruginosa
  diameter of the inhibition zone (DIZ): inactive
HeLa
  pIC50: 4.59
Candida albicans [2]
  zone of inhibition at 100 µg/disc: 12 mm
Staphylococcus aureus [3]
  zone of inhibition at 100 µg/disc: 12 mm

## COC(=O)[C@H](C)NC(=O)CSC1=C(C)C(=O)c2ccccc2C1=O
Staphylococcus aureus [1]
  MIC: 15.6 µg/mL (≈ 44.9 µM)
Candida albicans [4]
  MIC: 15.6 µg/mL (≈ 44.9 µM)
Pseudomonas aeruginosa
  diameter of the inhibition zone (DIZ): inactive
Candida albicans [2]
  zone of inhibition at 100 µg/disc: 26 mm
Staphylococcus aureus [3]
  zone of inhibition at 100 µg/disc: 23 mm

## CC[C@H](C)[C@H](NC(=O)CSC1=C(C)C(=O)c2ccccc2C1=O)C(=O)OC
Staphylococcus aureus [1]
  MIC: 15.6 µg/mL (≈ 40.1 µM)
Candida albicans [4]
  MIC: 15.6 µg/mL (≈ 40.1 µM)
Pseudomonas aeruginosa
  diameter of the inhibition zone (DIZ): inactive
Candida albicans [2]
  zone of inhibition at 100 µg/disc: 19 mm
Staphylococcus aureus [3]
  zone of inhibition at 100 µg/disc: 16 mm

## COC(=O)CNC(=O)CSC1=CC(=O)c2cccc(OC)c2C1=O
SAS
  pIC50: < 4.00
Staphylococcus aureus [1]
  MIC: 3.9 µg/mL (≈ 11.2 µM)
Candida albicans [4]
  MIC: 7.9 µg/mL (≈ 22.6 µM)
Pseudomonas aeruginosa
  diameter of the inhibition zone (DIZ): inactive
HeLa
  pIC50: < 4.00
Candida albicans [2]
  zone of inhibition at 100 µg/disc: 19 mm
Staphylococcus aureus [3]
  zone of inhibition at 100 µg/disc: 19 mm

## COC(=O)CNC(=O)CSC1=C(C)C(=O)c2cccc(OC)c2C1=O
Staphylococcus aureus [1]
  MIC: 125 µg/mL (≈ 344 µM)
Candida albicans [4]
  MIC: 125 µg/mL (≈ 344 µM)
Pseudomonas aeruginosa
  diameter of the inhibition zone (DIZ): inactive
Candida albicans [2]
  zone of inhibition at 100 µg/disc: 21 mm
Staphylococcus aureus [3]
  zone of inhibition at 100 µg/disc: 20 mm

Source: ChEMBL document CHEMBL3352332, “Synthesis and SAR study of novel anticancer and antimicrobial naphthoquinone amide derivatives” (Bioorg Med Chem Lett, 2014)
